According to ChEMBL document CHEMBL1240414, “Synthesis and anticonvulsant activity of new 6-methyl-1-substituted-4,6-diazaspiro[2.4]heptane-5,7-diones” (Eur J Med Chem, 2010):
The source made the active and inactive calls.

How the values were obtained:
Mus musculus [1] = test: Anticonvulsant activity in Kunming mouse assessed as protection against maximal electroshock-induced seizures at 30 mg/kg, ip after 0.5 hrs; assay type: functional, organism-based; set-up: dose 30 mg/kg
Mus musculus [2] = test: Anticonvulsant activity in Kunming mouse assessed as protection against subcutaneous pentylenetetrazole-induced seizures at 100 mg/kg, ip after 4 hrs; assay type: functional, organism-based; set-up: dose 100 mg/kg
Outline: (§1)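 Male Kunming mice (20 ± 2.0 g) received the compound ip as a suspension in 0.5% methylcellulose at 30, 100 or 300 mg/kg, one to four mice per dose. Pentylenetetrazole in 0.9% saline was given sc at 0.5 h and 4.0 h after dosing. Protection meant no threshold seizure (one clonic spasm episode of at least 5 s). Scored as protected/tested.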

Mus musculus [3] = test: Neurotoxicity in Kunming mouse assessed as minimum motor impairment at 100 mg/kg, ip after 0.5 hrs by rotarod test; assay type: toxicity, organism-based; set-up: dose 100 mg/kg, route intraperitoneal; conditions: in vivo
Outline: (§2)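 Rotorod neurotoxicity in male Kunming mice (20 ± 2.0 g) given ip doses of 30, 100 or 300 mg/kg as a suspension in 0.5% methylcellulose, one to four mice per dose. Motor impairment was examined at 0.5 h and 4.0 h after injection. Reported as number of animals showing toxicity/number tested.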

Mus musculus [4] = test: Neurotoxicity in Kunming mouse assessed as minimum motor impairment at 30 mg/kg, ip after 4 hrs by rotarod test; assay type: toxicity, organism-based; set-up: dose 30 mg/kg, route intraperitoneal; conditions: in vivo; outline: as §2
Mus musculus [5] = test: Anticonvulsant activity in Kunming mouse assessed as protection against subcutaneous pentylenetetrazole-induced seizures at 100 mg/kg, ip after 0.5 hrs; assay type: functional, organism-based; set-up: dose 100 mg/kg; outline: as §1
Mus musculus [6] = test: Anticonvulsant activity in Kunming mouse assessed as protection against maximal electroshock-induced seizures at 30 mg/kg, ip after 4 hrs; assay type: functional, organism-based; set-up: dose 30 mg/kg
Mus musculus [7] = test: Anticonvulsant activity in Kunming mouse assessed as protection against subcutaneous pentylenetetrazole-induced seizures at 30 mg/kg, ip after 4 hrs; assay type: functional, organism-based; set-up: dose 30 mg/kg; outline: as §1
Mus musculus [8] = test: Anticonvulsant activity in Kunming mouse assessed as protection against maximal electroshock-induced seizures at 100 mg/kg, ip after 0.5 hrs; assay type: functional, organism-based; set-up: dose 100 mg/kg
Mus musculus [9] = test: Anticonvulsant activity in Kunming mouse assessed as protection against subcutaneous pentylenetetrazole-induced seizures at 300 mg/kg, ip after 4 hrs; assay type: functional, organism-based; set-up: dose 300 mg/kg; outline: as §1
Mus musculus [10] = test: Neurotoxicity in Kunming mouse assessed as minimum motor impairment at 100 mg/kg, ip after 4 hrs by rotarod test; assay type: toxicity, organism-based; set-up: dose 100 mg/kg, route intraperitoneal; conditions: in vivo; outline: as §2
Mus musculus [11] = test: Anticonvulsant activity in Kunming mouse assessed as protection against subcutaneous pentylenetetrazole-induced seizures at 300 mg/kg, ip after 0.5 hrs; assay type: functional, organism-based; set-up: dose 300 mg/kg; outline: as §1
Mus musculus [12] = test: Anticonvulsant activity in Kunming mouse assessed as protection against subcutaneous pentylenetetrazole-induced seizures at 30 mg/kg, ip after 0.5 hrs; assay type: functional, organism-based; set-up: dose 30 mg/kg; outline: as §1
Mus musculus [13] = test: Neurotoxicity in Kunming mouse assessed as minimum motor impairment at 30 mg/kg, ip after 0.5 hrs by rotarod test; assay type: toxicity, organism-based; set-up: dose 30 mg/kg, route intraperitoneal; conditions: in vivo; outline: as §2
Mus musculus [14] = test: Anticonvulsant activity in Kunming mouse assessed as protection against maximal electroshock-induced seizures at 300 mg/kg, ip after 4 hrs; assay type: functional, organism-based; set-up: dose 300 mg/kg
Mus musculus [15] = test: Neurotoxicity in Kunming mouse assessed as minimum motor impairment at 300 mg/kg, ip after 0.5 hrs by rotarod test; assay type: toxicity, organism-based; set-up: dose 300 mg/kg, route intraperitoneal; conditions: in vivo; outline: as §2
Mus musculus [16] = test: Anticonvulsant activity in Kunming mouse assessed as protection against maximal electroshock-induced seizures at 300 mg/kg, ip after 0.5 hrs; assay type: functional, organism-based; set-up: dose 300 mg/kg
Mus musculus [17] = test: Anticonvulsant activity in Kunming mouse assessed as protection against maximal electroshock-induced seizures at 100 mg/kg, ip after 4 hrs; assay type: functional, organism-based; set-up: dose 100 mg/kg
Mus musculus [18] = test: Neurotoxicity in Kunming mouse assessed as minimum motor impairment at 300 mg/kg, ip after 4 hrs by rotarod test; assay type: toxicity, organism-based; set-up: dose 300 mg/kg, route intraperitoneal; conditions: in vivo; outline: as §2

SMILES	Activity (Mus musculus [1])	Activity (Mus musculus [2])	Activity (Mus musculus [3])	Activity (Mus musculus [4])	Activity (Mus musculus [5])	Activity (Mus musculus [6])	Activity (Mus musculus [7])	Activity (Mus musculus [8])	Activity (Mus musculus [9])	Activity (Mus musculus [10])	Activity (Mus musculus [11])	Activity (Mus musculus [12])	Activity (Mus musculus [13])	Activity (Mus musculus [14])	Activity (Mus musculus [15])	Activity (Mus musculus [16])	Activity (Mus musculus [17])	Activity (Mus musculus [18])
COc1ccc(OC)c(C2CC23NC(=O)N(C)C3=O)c1 (configuration not stated)	Active	inactive	Non-toxic	Non-toxic	inactive	inactive	inactive	Active	inactive	Non-toxic	inactive	inactive	Non-toxic	–	–	–	–	–
CC(C)C1CC12NC(=O)N(C)C2=O (configuration not stated)	Active	inactive	Non-toxic	Non-toxic	inactive	–	inactive	Active	inactive	Non-toxic	inactive	inactive	Non-toxic	Active	Non-toxic	–	–	–
CCC1CC12NC(=O)N(C)C2=O (configuration not stated)	inactive	inactive	Non-toxic	Non-toxic	inactive	inactive	inactive	–	–	Non-toxic	inactive	inactive	Non-toxic	Active	Non-toxic	Active	inactive	–
CN1C(=O)NC2(CC2c2ccco2)C1=O (configuration not stated)	inactive	inactive	–	Non-toxic	inactive	inactive	inactive	inactive	inactive	–	inactive	inactive	Toxic	inactive	–	Active	inactive	–
COc1cc(C2CC23NC(=O)N(C)C3=O)cc(OC)c1OC (configuration not stated)	inactive	inactive	Non-toxic	Non-toxic	inactive	inactive	inactive	Active	–	Non-toxic	–	inactive	Non-toxic	Active	Non-toxic	–	inactive	Non-toxic
CCC(CC)C1CC12NC(=O)N(C)C2=O (configuration not stated)	inactive	inactive	Non-toxic	Non-toxic	inactive	inactive	inactive	–	–	Non-toxic	inactive	inactive	Non-toxic	–	Non-toxic	Active	inactive	Non-toxic
COc1ccc(C2CC23NC(=O)N(C)C3=O)cc1 (configuration not stated)	inactive	inactive	Non-toxic	Non-toxic	inactive	inactive	inactive	–	inactive	Non-toxic	–	inactive	Non-toxic	Active	Non-toxic	Active	inactive	Non-toxic
Cc1ccc(C2CC23NC(=O)N(C)C3=O)cc1 (configuration not stated)	Active	inactive	Non-toxic	Non-toxic	inactive	inactive	inactive	Active	–	Non-toxic	–	inactive	Non-toxic	–	Toxic	–	–	Non-toxic
CN1C(=O)NC2(CC2c2ccc(Cl)cc2)C1=O (configuration not stated)	inactive	inactive	Toxic	Non-toxic	inactive	inactive	inactive	Active	inactive	Toxic	–	inactive	Non-toxic	–	–	–	inactive	–
CN1C(=O)NC2(CC2c2ccccc2Cl)C1=O (configuration not stated)	inactive	inactive	–	Non-toxic	inactive	inactive	inactive	–	inactive	Non-toxic	inactive	inactive	Non-toxic	inactive	Toxic	Active	inactive	Toxic
CCCC1CC12NC(=O)N(C)C2=O (configuration not stated)	inactive	inactive	Non-toxic	Non-toxic	inactive	inactive	inactive	Active	inactive	Non-toxic	inactive	inactive	Toxic	Active	Toxic	–	–	Toxic
CC(C)CC1CC12NC(=O)N(C)C2=O (configuration not stated)	Active	inactive	Non-toxic	Non-toxic	inactive	inactive	inactive	Active	inactive	Non-toxic	–	Active	Toxic	–	Toxic	–	–	Non-toxic
CN1C(=O)NC2(CC2c2ccc(Br)cc2)C1=O (configuration not stated)	inactive	inactive	–	Non-toxic	inactive	inactive	inactive	inactive	inactive	Non-toxic	inactive	inactive	Non-toxic	Active	Non-toxic	Active	inactive	–
COc1ccc(C2CC23NC(=O)N(C)C3=O)cc1OC (configuration not stated)	Active	inactive	Non-toxic	Non-toxic	inactive	inactive	inactive	Active	–	Non-toxic	–	inactive	Non-toxic	Active	–	–	–	–
